According to PMC2233693 (The Journal of General Physiology, 2000):
Positions count from the first letter of the chain named. Like-named read-outs stand apart in the source and are kept apart here.

Columns and labels:
Format in all cases: biochemical
[1] = target: T1, E340N mutant bovine olfactory CNG channel (Bos taurus, UniProt Q03041, E340N)
T1 sequence (Q03041 1-663 E340N): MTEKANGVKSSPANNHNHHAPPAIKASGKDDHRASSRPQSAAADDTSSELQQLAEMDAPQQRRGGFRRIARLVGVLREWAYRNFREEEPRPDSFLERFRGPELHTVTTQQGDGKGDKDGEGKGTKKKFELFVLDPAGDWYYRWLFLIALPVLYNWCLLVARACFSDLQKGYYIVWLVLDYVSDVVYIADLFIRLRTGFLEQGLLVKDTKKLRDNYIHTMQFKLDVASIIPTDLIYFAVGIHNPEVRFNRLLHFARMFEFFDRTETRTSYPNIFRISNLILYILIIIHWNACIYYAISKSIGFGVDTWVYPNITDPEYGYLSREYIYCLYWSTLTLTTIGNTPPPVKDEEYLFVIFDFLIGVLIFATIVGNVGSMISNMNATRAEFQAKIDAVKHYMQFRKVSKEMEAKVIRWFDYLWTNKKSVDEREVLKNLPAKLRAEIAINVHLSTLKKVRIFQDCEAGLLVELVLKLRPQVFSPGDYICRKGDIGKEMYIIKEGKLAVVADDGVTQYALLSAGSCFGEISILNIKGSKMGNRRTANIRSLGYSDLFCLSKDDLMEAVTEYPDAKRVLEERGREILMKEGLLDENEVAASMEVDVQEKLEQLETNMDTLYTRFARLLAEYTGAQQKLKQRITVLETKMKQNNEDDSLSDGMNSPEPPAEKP

[2] = target: T2, E340G mutant bovine olfactory CNG channel (Bos taurus, UniProt Q03041, E340G)
T2 sequence (Q03041 1-663 E340G): T1 sequence (Q03041 1-663 E340N) with N340G

[3] = target: T2, E340G mutant bovine olfactory CNG channel; assay: Divalent cation permeation, outside-out patches in bi-ionic conditions; settings: for reversal potential, V rev: internal Na
Procedure, shortened: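 Outside-out oocyte patches; the pipette held 1 mM cGMP and 110 mM NaCl. External 110 mM NaCl was replaced by 73.3 mM CaCl2 or MgCl2. From a 0 mV holding potential, 150-ms steps were given from −80 to +80 mV in 20-mV increments. I_Ca/I_Na was taken at −80 mV, and reversal potential under bi-ionic conditions (internal Na+, external divalent); mean ± SD.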

[4] = target: T3, E340D mutant bovine olfactory CNG channel (Bos taurus, UniProt Q03041, E340D); assay: Blockage of macroscopic current by external Ca2+ or Mg2+, outside-out patches; settings: for Ki: mean ± SD
T3 sequence (Q03041 1-663 E340D): T1 sequence (Q03041 1-663 E340N) with N340D
Procedure, shortened: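 Xenopus oocytes injected with wild-type or mutant channel mRNA; outside-out patches with 100 μM cGMP in the pipette. Bath: 110 mM NaCl, 2 mM EDTA, 10 mM HEPES, pH 7.4, plus Ca2+ (NTA-buffered) or Mg2+ (EDTA-buffered); unbuffered above 0.1 mM. Five 1-s ramps (−80 to +80 mV) averaged, leak subtracted. Current normalised to divalent-free current at the same voltage, Hill-fitted per patch; Ki and n given as mean ± SD.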

[5] = read-out: K 1/2,cG, −80 mV, single patch, Fig. 1 fit
[6] = −80 mV, single patch, Fig. 1 fit

SMILES: [Ca+2] [Ca^2+]
- effect of external Ca2+ on K 1/2 for cAMP or cGMP ([1]; 1 mM Ca2+ in the patch pipette): did not significantly affect K 1/2
- effect of external Ca2+ on K 1/2 for cAMP or cGMP ([2]; 1 mM Ca2+ in the patch pipette): did not significantly affect K 1/2
- reversal potential, V rev ([3]; external Ca2+): 24 ± 5 mV
- I Ca/I Na ([3]; −80 mV, external 73.3 mM CaCl2 vs 110 mM NaCl): 0.16 ± 0.03
- n, Hill coefficient of blockage ([4]; external Ca2+, +80 mV): 1.3 ± 0.5
- Ki ([4]; external Ca2+, +80 mV): 18 ± 10 µM
- n, Hill coefficient of blockage ([4]; external Ca2+, −80 mV): 1.2 ± 0.5
- Ki ([4]; external Ca2+, −80 mV): 47 ± 7 µM

SMILES: Nc1nc2c(ncn2[C@@H]2O[C@@H]3COP(=O)(O)O[C@H]3[C@H]2O)c(=O)[nH]1 [cGMP]
- n(−80 mV), Hill coefficient ([1]; cGMP): 2.1 ± 0.3
- I(−80 mV)/I(+80 mV) ([1]; cGMP-gated current): 0.55 ± 0.10
- EC50 ([1]; read-out: K 1/2, cGMP, +80 mV): 5.6 ± 1.8 µM
- EC50 ([1]; read-out: K 1/2, cGMP, −80 mV): 7.6 ± 4 µM
- EC50 [1, 5]: 6.6 µM
- n cG [1, 6]: 2.3
- n(−80 mV), Hill coefficient ([2]; cGMP): 1.8 ± 0.4
- I(−80 mV)/I(+80 mV) ([2]; cGMP-gated current): 0.79 ± 0.09
- EC50 ([2]; read-out: K 1/2, cGMP, +80 mV): 13 ± 1.5 µM
- EC50 ([2]; read-out: K 1/2, cGMP, −80 mV): 15 ± 1.6 µM
- EC50 [2, 5]: 18.5 µM
- n cG [2, 6]: 1.6

SMILES: [Mg+2] [Mg^2+]
- reversal potential, V rev ([3]; external Mg2+): 45 ± 15 mV
- n, Hill coefficient of blockage ([4]; external Mg2+, +80 mV): 0.9 ± 0.2
- Ki ([4]; external Mg2+, +80 mV): 155 ± 56 µM
- n, Hill coefficient of blockage ([4]; external Mg2+, −80 mV): 0.7 ± 0.2
- Ki ([4]; external Mg2+, −80 mV): 53 ± 17 µM
